Where two headings read alike, the source gives them in different places. Blank lines part the entries; values can stand above or below the compound they belong to.
What was measured:
[1] = test system: hLTP; conditions: cited from earlier work
[2] = Pharmacokinetics in mice: total plasma and brain concentrations by LC-MS; format: in vivo; conditions: male, C57BL/6J, mouse
[3] = Pharmacokinetics in rats: total plasma and brain concentrations by LC-MS; format: in vivo; conditions: oral gavage 50 mg/kg, rats (Fig. 6D)
[4] = biological target: KCa3.1 (Mus musculus, UniProt O89109); assay: Whole-cell patch-clamp on AβO-activated cultured primary microglia; format: cell-based; conditions: AβO 100 nmol/L 24 h, senicapoc 1 μmol/L (Fig. 7A)
Sequence of KCa3.1 (Mus musculus, UniProt O89109) (O89109 whole entry): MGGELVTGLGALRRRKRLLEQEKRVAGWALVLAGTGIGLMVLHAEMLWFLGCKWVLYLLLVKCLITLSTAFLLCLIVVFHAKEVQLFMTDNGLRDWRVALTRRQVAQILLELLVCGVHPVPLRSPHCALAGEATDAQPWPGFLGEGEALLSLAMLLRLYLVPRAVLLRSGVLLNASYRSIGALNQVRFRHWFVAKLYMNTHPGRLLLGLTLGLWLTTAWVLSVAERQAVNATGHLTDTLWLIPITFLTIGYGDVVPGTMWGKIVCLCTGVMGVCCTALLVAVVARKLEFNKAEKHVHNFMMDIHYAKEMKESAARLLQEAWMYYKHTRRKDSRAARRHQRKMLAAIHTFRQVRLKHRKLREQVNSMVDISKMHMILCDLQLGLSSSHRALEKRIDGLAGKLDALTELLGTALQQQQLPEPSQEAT
In short: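 Whole-cell patch-clamp was done on cultured primary microglia after 24 h AβO (100 nmol/L) with test compound or vehicle. An aspartate-based internal solution was used. KCa3.1 conductance was taken from the slope of the TRAM-34-sensitive KCa current between −80 and −75 mV.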

[5] = test system: primary microglia; assay: AβO-induced proinflammatory activation of cultured primary microglia; format: cell-based, mouse
In short: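 Primary microglia came from mixed glia cultures and were exposed to AβO (100 nmol/L) for 24 h with test compound or vehicle. For qPCR, RNA was kit-extracted and analysed by the 2‑ΔΔCt method with Actb as reference. For p38MAPK, cells were lysed in Triton/SDS buffer with protease and phosphatase inhibitors, then immunoblotted with anti-phospho-p38MAPK and anti-p38MAPK (1:1000).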

[6] = test system: 5xFAD mice; assay: hLTP in hippocampal slices from treated 5xFAD mice; format: in vivo; conditions: senicapoc diet for three months; to the level of Wt mice (Fig. 8F and G)
In short: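 5xFAD and Wt littermates aged six months were fed test compound-medicated (2400 ppm) or control diet for three months. Hippocampal slices then received high-frequency stimulation. The read-out was mean percent change in fEPSP slope from baseline, averaged 50–60 min after HFS, from 8–12 slices of 5–6 mice per group. Data are mean ± SE; two-way ANOVA with Bonferroni.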

[7] = test system: 5xFAD mice; format: in vivo
In short: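 Six-month-old 5xFAD and Wt littermates got 2400 ppm test compound or control diet for three months (n = 9/group). Frozen 20 μm sections were stained overnight at 4°C with anti-Iba-1, CD68 or CD11b (1:200), Alexa secondaries (1:700) and FSB (400 nmol/L) for plaques. KCa3.1 was detected with APC064 or P4997 (1:3000); microglial co-localisation used three images per mouse. Imaging and analysis were blinded.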

[8] = test system: 5xFAD mice; assay: qPCR of acutely isolated microglia after three months of senicapoc diet; format: in vivo
In short: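 Six-month-old 5xFAD and Wt littermates were fed 2400 ppm test compound or control diet ad lib for three months (n = 9/group). Microglia were acutely isolated with anti-CD11b magnetic beads. RNA was extracted, reverse-transcribed and pre-amplified. Pro-inflammatory and M2-like transcripts (Arg1, CD206, […], IGF-1) were quantified by 2‑ΔΔCt against Actb. Groups were compared by two-way ANOVA with Bonferroni.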

[9] = test system: 5xFAD mice; assay: Memory tasks: novel object recognition and step-through passive avoidance; format: in vivo; conditions: 5xFAD mice at 9 months of age; no significant memory deficits in 5xFAD/control diet mice
[10] = humans; cited from earlier work
[11] = test system: KCa3.1; conditions: read-out: IC50 for KCa3.1 inhibition; cited from earlier work
[12] = cited from earlier work
[13] = cited from earlier work; remark: listed apart in the source

SMILES: CN(C)c1ccc(O)c2c1C[C@H]1C[C@H]3[C@H](N(C)C)C(O)=C(C(N)=O)C(=O)[C@@]3(O)C(O)=C1C2=O [minocycline]
- hLTP disruption by Aβ [1]: prevent the hLTP disruption

- concentration at 1 h ([2]; brain, ip, 50 mg/kg): 43 ± 8 µM
- half-life ([2]; plasma): ~1 h
- oral availability [3]: roughly 60%
- AβO-induced microglial KCa3.1 currents [4]: block
SMILES: NC(=O)C(c1ccccc1)(c1ccc(F)cc1)c1ccc(F)cc1 [senicapoc]
- AβO-induced microglial proliferation ([5]; AβO 100 nmol/L 24 h, senicapoc 1 μmol/L if not otherwise indicated (Fig. 7B)): block
- AβO-induced production of NO ([5]; AβO 100 nmol/L 24 h, senicapoc 1 μmol/L if not otherwise indicated (Fig. 7E)): block
- AβO-induced expression of microglial activation mediators IL-1β, IL-6 and iNOS ([5]; AβO 100 nmol/L 24 h, senicapoc 1 μmol/L, qPCR (Fig. 7C)): block
- AβO-induced activation of p38MAPK ([5]; AβO 100 nmol/L, senicapoc 1 μmol/L, Western blotting (Fig. 7D)): block
- reduced induction of hLTP in 5xFAD mice [6]: rectified
- number of microglia expressing KCa3.1 ([7]; medicated diet for three months (Fig. 8B)): significantly reduced
- reduction of CD11b immunoreactivity ([7]; medicated diet for three months, P < 0.001 (Fig. 8A)): 45%
- expressions of proinflammatory modulators IL-1β, TNF-α, IL-6, and iNOS (qPCR) ([8]; medicated diet for three months (Fig. 8C)): significantly reduced
- markers typical of an M2-like phenotype (qPCR) ([8]; medicated diet for three months (Fig. S5)): no changes
- cognitive benefit [9]: could not be demonstrated
- half-life [10]: ~ 7 day
- IC50 [11]: 11 nM
- protein binding [12]: 95%
- hemolysis and hemoglobin levels ([13]; Phase-2 clinical trial): reduced hemolysis and increased hemoglobin levels
- primary clinical end-point: reduction in the rate of vaso-occlusive pain crisis ([13]; Phase-3): failed to achieve its primary clinical end‐point
- safety and tolerability in humans ([13]; Phase-3 clinical trial for sickle cell anemia): safe and well‐tolerated

Reference: paper PMC6469250 (Annals of Clinical and Translational Neurology, 2019)
